Reference: ChEMBL document CHEMBL5625173, “Antimycobacterial pyridine carboxamides: From design to in vivo activity” (Eur J Med Chem, 2023)
≈ marks a conversion by molar mass, not a printed value. Calls of active or inactive are those of the source. The rule behind the calls is not given here.

Assays:
[1] = system: Mycobacterium tuberculosis; assay: Antimycobacterial activity against Mycobacterium tuberculosis H37Rv by alamar blue staining based microplate analysis; assay type: functional
In short: (§1)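 Microplate Alamar Blue assay. MIC values read at pH 6.6 (neutral). One acidic-pH test at pH 5.6 is footnoted separately.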

[2] = system: Mycobacterium tuberculosis; assay: Antimycobacterial activity against Mycobacterium tuberculosis H37Ra by alamar blue staining based microplate analysis; assay type: functional; in short: as §1
[3] = system: Mycobacterium avium; assay: Antimycobacterial activity against Mycobacterium avium by alamar blue staining based microplate analysis; assay type: functional; in short: as §1
[4] = system: Mycolicibacterium smegmatis; assay: Antimycobacterial activity against Mycobacterium smegmatis by alamar blue staining based microplate analysis; assay type: functional
In short: (§2)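 Microplate Alamar Blue assay, one of six mycobacterial strains tested (Mtb H37Rv, Mtb H37Ra, M. kansasii, M. avium, M. smegmatis, M. aurum); value reported as MIC.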

[5] = system: Mycolicibacterium aurum; assay: Antimycobacterial activity against Mycobacterium aurum by alamar blue staining based microplate analysis; assay type: functional; in short: as §2
[6] = Cytotoxicity against human HepG2 cells assessed as inhibition of cell viability; assay type: toxicity, cell-based
[7] = Selectivity index, ratio of IC50 for cytotoxicity against human HepG2 cells to MIC for antimycobacterial activity against Mycobacterium tuberculosis H37Rv; assay type: toxicity, cell-based; conditions: read-out: Selectivity Index
[8] = system: Mycobacterium tuberculosis; assay: Antimycobacterial activity against Mycobacterium tuberculosis H37Rv at 40 times MIC measured after 15 days in presence of methionine by alamar blue staining based microplate analysis; assay type: functional, organism-based; conditions: time 15.0 day
[9] = system: Mycobacterium kansasii; assay: Antimycobacterial activity against Mycobacterium kansasii by alamar blue staining based microplate analysis; assay type: functional; in short: as §2
[10] = system: Mycobacterium tuberculosis; assay: Antimycobacterial activity against Mycobacterium tuberculosis IZAK by alamar blue staining based microplate analysis; assay type: functional
[11] = system: Mycobacterium tuberculosis; assay: Antimycobacterial activity against Mycobacterium tuberculosis MAT1 by alamar blue staining based microplate analysis; assay type: functional
[12] = Metabolic stability in human liver microsomes assessed as half life at 3 uM incubated for 45 mins by HPLC-MS analysis; assay type: ADME, Microsome
In short: (§3)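 Ammonium salt or lactone, 3 μM, incubated with human liver microsomes at physiological pH; reactions stopped at 0, 5, 15, 30 and 45 min and analysed by HPLC-MS; k, t1/2 and intrinsic clearance calculated from the HPLC-MS records.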

[13] = Metabolic stability in human liver microsomes assessed as intrinsic clearance at 3 uM incubated for 45 mins by HPLC analysis; assay type: ADME, Microsome; conditions: read-out: CLH; in short: as §3
[14] = Drug metabolism in human liver microsomes assessed as M1 metabolite formation at 90 uM incubated for 3 hrs; assay type: ADME, Microsome
In short: (§4)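 Phase I metabolite identification: ammonium salt of the compound (for solubility) or its lactone, 90 μM, incubated with human liver microsomes for 3 h; metabolites detected by HPLC-MS, positive ion mode, by m/z.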

[15] = Drug metabolism in human liver microsomes assessed as M2 metabolite formation at 90 uM incubated for 3 hrs; assay type: ADME, Microsome; in short: as §4
[16] = Drug metabolism in human liver microsomes assessed as M3 metabolite formation at 90 uM incubated for 3 hrs; assay type: ADME, Microsome; in short: as §4
[17] = system: Mycobacterium tuberculosis; assay: Antimycobacterial activity against Mycobacterium tuberculosis H37Rv infected in mouse assessed as reduction in colony formation in lungs at 50 mg/kg administered for 28 days; assay type: functional, organism-based; conditions: time 28.0 day
In short: (§5)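 Mice infected intranasally with Mtb H37Rv; infection allowed to develop four weeks. Then dosed for 28 days with sodium salt forms as water solution by gastric tube. Lung and spleen CFU determined and compared with untreated control group.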

[18] = system: Mycobacterium tuberculosis; assay: Antimycobacterial activity against Mycobacterium tuberculosis H37Rv infected in mouse assessed as reduction in colony formation in spleen at 50 mg/kg administered for 28 days; assay type: functional, organism-based; conditions: time 28.0 day; in short: as §5
[19] = system: Mycobacterium tuberculosis; assay: Antimycobacterial activity against Mycobacterium tuberculosis H37Rv assessed as change in phospholipid production at 1.5 to 6 ug/ml incubated for 24 hrs in presence of 14C acetate by TLC analysis; assay type: functional, organism-based; conditions: dose 1.5-6 µg/ml
In short: (§6)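 Mtb H37Rv cultures exposed to 0, 1.5, 3 or 6 μg/ml compound or its sodium salt for 24 h. 14C acetate then added and cells grown a further 24 h. Lipids and mycolic acids extracted; fatty acids derivatized to methyl esters. Separated by TLC on standard or AgNO3-impregnated plates in Solvent IV and visualized by autoradiography.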

[20] = system: Mycobacterium tuberculosis; assay: Antimycobacterial activity against Mycobacterium tuberculosis H37Rv assessed as change in trehalose monomycolates production at 1.5 to 6 ug/ml incubated for 24 hrs in presence of 14C acetate by TLC analysis; assay type: functional, organism-based; conditions: dose 1.5-6 µg/ml; in short: as §6
[21] = system: Mycobacterium tuberculosis; assay: Antimycobacterial activity against Mycobacterium tuberculosis H37Rv assessed as change in trehalose dimycolates production at 1.5 to 6 ug/ml incubated for 24 hrs in presence of 14C acetate by TLC analysis; assay type: functional, organism-based; conditions: dose 1.5-6 µg/ml; in short: as §6
[22] = system: Mycobacterium tuberculosis; assay: Antimycobacterial activity against Mycobacterium tuberculosis H37Rv assessed as decreased synthesis of tri-acylglyerols at 1.5 to 6 ug/ml incubated for 24 hrs in presence of 14C acetate by TLC analysis; assay type: functional, organism-based; conditions: dose 1.5-6 µg/ml; in short: as §6
[23] = system: Mycobacterium tuberculosis; assay: Antimycobacterial activity against Mycobacterium tuberculosis H37Rv assessed as decreased synthesis of methoxy-mycolic acid at 1.5 to 6 ug/ml incubated for 24 hrs in presence of 14C acetate by TLC analysis; assay type: functional, organism-based; conditions: dose 1.5-6 µg/ml; in short: as §6
[24] = system: Mycobacterium tuberculosis; assay: Antimycobacterial activity against Mycobacterium tuberculosis H37Rv assessed as decreased synthesis of cyclopropyl-mycolic acid at 1.5 to 6 ug/ml incubated for 24 hrs in presence of 14C acetate by TLC analysis; assay type: functional, organism-based; conditions: dose 1.5-6 µg/ml; in short: as §6
[25] = system: Mycobacterium tuberculosis; assay: Antimycobacterial activity against Mycobacterium tuberculosis H37Rv at 1 times MIC measured after 15 days in presence of methionine by alamar blue staining based microplate analysis; assay type: functional, organism-based; conditions: time 15.0 day

Nc1ccc(C(=O)O)c(O)c1 [AMINOSALICYLIC ACID]
MIC [1]: 3.13 µg/mL (≈ 20.4 µM)
MIC [2]: 0.25 µg/mL (≈ 1.63 µM)
MIC [3]: 3.13 µg/mL (≈ 20.4 µM)
MIC [4]: 500 µg/mL (≈ 3270 µM)
MIC [5]: 250 µg/mL (≈ 1630 µM)
IC50 [6]: > 1270 µM
selectivity ratio [7]: 62.1
Activity [8]: inactive

O=C(Nc1ccc2c(c1)OCOC2=O)c1ccc2ccccc2n1
MIC [1]: 1.56 µg/mL (≈ 4.87 µM)
MIC [2]: 1.98 µg/mL (≈ 6.18 µM)
MIC [9]: > 100 µg/mL
MIC [3]: > 100 µg/mL
MIC [4]: ≥ 250 µg/mL
MIC [5]: ≥ 250 µg/mL
IC50 [6]: > 25 µM
selectivity ratio [7]: > 5.1
MIC [10]: 50 µg/mL (≈ 156 µM)
MIC [11]: 50 µg/mL (≈ 156 µM)
half-life at 3 µM [12]: 11 min
microsomal CLint at 3 µM [13]: 122 µL/min/mg
Drug metabolism [14]: Metabolite_Detected
Drug metabolism [15]: Metabolite_Detected
Drug metabolism [16]: Metabolite_Detected

O=C(Nc1ccc(C(=O)O)c(O)c1)c1ccc2ccccc2n1
Activity [17]: inactive
Activity [18]: Active
Activity [19]: inactive
Activity [20]: inactive
Activity [21]: inactive
Activity [22]: Active
Activity [23]: Active
Activity [24]: Active
Activity [25]: inactive
